# Screening data as filed in PubChem.
# CHRM5 PAM = potentiates acetylcholine response at human M5 receptor; AID 624038; CHO-K1 hM5, Fluo-8 calcium, ACh EC20 PAM; 0% = ACh EC20, 100% = ACh EC100; hit rate 0.3% among 360,000; activation, % at 3 µM;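 active means activation above the run cutoff, the mean activation of all test compounds plus 3 SD, cut at about 18% in these data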
# Target sequence (P08912 whole entry, looked up): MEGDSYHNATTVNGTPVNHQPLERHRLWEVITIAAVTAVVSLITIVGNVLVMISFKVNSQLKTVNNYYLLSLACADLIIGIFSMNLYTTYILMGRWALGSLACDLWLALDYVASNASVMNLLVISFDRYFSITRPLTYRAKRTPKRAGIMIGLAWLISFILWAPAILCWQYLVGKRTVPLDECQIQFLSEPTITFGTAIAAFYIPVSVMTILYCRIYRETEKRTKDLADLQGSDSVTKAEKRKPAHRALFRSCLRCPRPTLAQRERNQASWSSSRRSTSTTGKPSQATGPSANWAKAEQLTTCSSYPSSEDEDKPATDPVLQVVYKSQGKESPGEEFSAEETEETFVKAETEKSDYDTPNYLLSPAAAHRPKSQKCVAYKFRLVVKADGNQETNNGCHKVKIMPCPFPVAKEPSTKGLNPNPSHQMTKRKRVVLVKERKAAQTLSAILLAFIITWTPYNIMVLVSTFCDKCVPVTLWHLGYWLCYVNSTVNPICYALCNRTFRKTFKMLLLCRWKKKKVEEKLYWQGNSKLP
#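 Replicates: One well per compound, no replicates | System: Human M5 receptor in CHO-K1 cells | Benchmarks: Low control EC20 acetylcholine (0%), high control EC100 acetylcholine (100%) | Probe or stimulus: Acetylcholine, EC20 level | Times: Fluo-8 loading 80 min at 37 °C plus 30 min room temperature | Signal: Intracellular calcium via Fluo-8 fluorescence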
# M5 antag = antagonists of human muscarinic M5 receptor (CHRM5). AID 624040. hit rate 0.59% among 360,000. inhibition, % at 3 µM. CHO-hM5 cells, Fluo-8 calcium fluorescence, ACh EC80;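 active means inhibition above a per-plate cutoff, the mean of that plate's test compounds plus 3 SD, cut at about 27% in these data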;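 further: 0% = acetylcholine EC80 with DMSO and 100% = DMSO without agonist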
# CHRM1 antagonist = antagonists of human M1 muscarinic receptor; CHO-K1 hM1, Fluo-8 calcium fluorescence, ACh EC80 antagonist; AID 588852; inhibition, % at 3 µM; hit rate 1.3% among 360,000;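 active means percent inhibition above its own plate's cutoff, namely the mean of that plate's compound wells plus 3 SD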;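 further: peak over basal fluorescence ratio during 140 s after agonist addition; 0% = ACh EC80 plus DMSO and 100% = DMSO alone without agonist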
# CHRM1 PAM = positive allosteric modulators of human M1 muscarinic receptor. activation, % at 3 µM. P11229. AID 588819. hit rate 0.088% among 360,000. CHO-K1 hM1, Fluo-8 calcium fluorescence, ACh EC20; 0% = ACh EC20, 100% = maximal ACh; in the data active means activation above about 19%, passing the limit was not always enough
# M5 ag = agonists of human muscarinic M5 receptor (CHRM5); P08912; hit rate 0.19% among 360,000; CHO-K1 hM5 cells, Fluo-8 calcium fluorescence; 0% DMSO wells, 100% maximal acetylcholine response; activation, % at 3 µM;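 active means activation above the run's mean over test compounds plus 3 SD, cut at about 23% in these data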;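 further: signal is peak over basal fluorescence ratio across the kinetic read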
# CHRM1 agonist = agonists of human M1 muscarinic receptor. P11229. CHO-K1 hM1, Fluo-8 calcium fluorescence, agonist mode; 0% DMSO, 100% acetylcholine EC100. activation, % at 3 µM. hit rate 0.33% among 360,000;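 active means activation above the run's mean compound activation plus 3 SD, cut at about 16% in these data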;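 further: peak over basal fluorescence ratio within a 140 s kinetic read after compound addition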
# The depositor's hits bear a star; x = not tested or not shown. In the library only some 2% were active in any assay of this set; here they are far more common.
SMILES,CHRM5 PAM,M5 antag,CHRM1 antagonist,CHRM1 PAM,M5 ag,CHRM1 agonist
COC(=O)c1ccc2c(c1)C(C)(C)C(/C=C/c1ccccc1O)=[N+]2C,9,4,11,4,23*,4
O=C(Oc1ccc(Br)cc1C(=S)N1CCCC1)c1ccccc1Cl,20*,-17,-32,17,-7,5
CCOC(=O)c1c(NC=O)sc2c1CCC2,-3,7,-6,6,-7,-4
Cc1cc(C)n2ncc(C(=O)NCc3ccccc3)c2n1,31*,20,10,8,0,0
CCC1CCCCN1CCCNC(=O)CN1C(=O)CSc2ccc(S(=O)(=O)N3CCC(C)CC3)cc21 (stereo not given),-3,10,39*,-14,-8,-6
COc1ccc(CCNC(=O)c2ccccc2NC(=O)CN2CCN(c3ccccc3O)CC2)cc1,-32,26,28*,-8,0,2
CC(=O)Nc1ccc2ccccc2c1,0,-4,0,6,2,-2
COc1ccc(-c2coc3c(C(=O)Nc4cccc(NS(C)(=O)=O)c4)cccc23)c(C)c1,-10,6,10,-6,-1,-1
O=C(Nc1cccc2ccccc12)c1ccc2sc([C@H]3C[C@H](O)[C@@H](CO)O3)nc2c1,-7,3,-1,-6,0,-1
O=C(O)Cc1ccc(NC(=O)COc2ccc3ccccc3c2)cc1,-6,19,8,-7,-2,-2
C[C@H]1COc2cc(N3CCC[C@@H]3CO)ccc2S(=O)(=O)N1,2,1,x,x,0,x
O=[N+]([O-])c1cccc(COc2ccccc2CN2CCCCC2)c1,-6,7,14,-14,-3,-10
COC(=O)c1c(N)sc(C(C)=O)c1C,2,5,0,20,3,16*
COc1ccc(C2C(C#N)=C(N)Oc3cc(O)ccc32)cc1C (stereo not given),-6,7,-12,13,24*,15
CC(C)c1ccc(N2C(=O)CSC23C(=O)N2CCCc4cccc3c42)cc1 (stereo not given),-23,48*,98*,-21,-11,-8
COc1cccc(NC(=O)Cn2nnc(C(=O)NCc3ccc4c(c3)OCO4)c2N)c1,22*,-19,-17,11,0,2
OC(CN1CCN(C(c2ccccc2)c2ccccc2)CC1)c1ccccc1 (stereo not given),-17,15,26,-25,-6,-10
CCOC(=O)c1ccc(N2CCN(c3ccccc3F)CC2)c(NC(=O)Nc2ccccc2)c1,-18,40*,15,-10,0,-2
COC1OC(COCc2ccccc2)C(N)C(OCc2ccccc2)C1OCc1ccccc1 (stereo not given),-15,19,42*,-28,-3,-2
COC(=O)c1cc(Sc2cccc(Cl)c2Cl)ccn1,21*,5,-4,8,0,-2
COc1cc(F)ccc1-c1cc(C(=O)NCc2ccc(F)cc2)[nH]n1,-4,14,-13,6,2,-3
Cc1cc(-n2c(C)cc(C(=O)CSc3ncnc4ccccc34)c2C)no1,-14,25,28*,-7,8,2
Cc1cc(NC(=O)COC(=O)C2CC(=O)N(c3cccc(Cl)c3)C2)no1 (stereo not given),1,-5,-3,31*,1,1
Cc1csc(SCC(=O)Nc2cc(F)ccc2C)n1,4,24,-2,-2,-3,-1
O=C(NCCN1CCOCC1)c1ccc(NC(=O)C2COc3ccccc3O2)cc1 (stereo not given),5,4,-3,4,-2,-7
SMILES,CHRM5 PAM,M5 antag,CHRM1 antagonist,CHRM1 PAM,M5 ag,CHRM1 agonist
COc1ccc(C(C)=O)cc1Cn1c(C)c(C(=O)NCc2ccc3c(c2)OCO3)sc1=O,1,-3,-18,13,1,-7
OC(c1ccc(-c2ccccc2)cc1)c1ncc(-c2ccc(F)cc2)[nH]1 (stereo not given),-4,6,0,0,2,1
CCc1nc2ccc(C(=O)NCCCN3CCN(c4ccc(F)cc4)CC3)cc2nc1CC,-6,-2,14,-8,-7,-8
C=CCn1c(SCC#N)nc2sc(CC)cc2c1=O,-3,2,34*,-20,-18,-6
CN(CC#CC(O)(c1ccccc1)c1ccccc1)C(C)(C)C,-35,77*,100*,-25,-20,-9
CNC(=O)C[C@H]1C(=O)N(c2ccccc2)C[C@@H]1CSC,-7,6,-8,4,3,-2
CC1CCN(CCCCOc2ccccc2Br)CC1,-8,2,10,-12,-8,-10
CC(=O)Nc1cccc(NC(=O)Cc2cccs2)c1,-7,11,-19,18,0,1
CN1/C(=C\C=C2/SC(=S)NC2=O)C(C)(C)c2ccccc21,-28,58*,62*,-22,51*,57*
COCCn1c(=O)[nH]c2cc(C(=O)NC(C)C)ccc2c1=O,24*,1,-3,4,-5,-3
COc1ccc(-c2c[n+](CC(=O)OC3CC(C)CCC3C(C)C)c3n2CCC3)cc1 (stereo not given),-31,65*,91*,-22,-15,-6
Cc1ccc(C(C)C)c2c1C(c1ccc3c(c1)OCO3)CC(=O)O2 (stereo not given),-6,0,-1,-1,15,21*
COc1ccccc1NC(=O)N(C)C[C@H]1OCc2cnnn2CCCC(=O)N([C@H](C)CO)C[C@H]1C,0,-2,-6,1,0,-3
C=CCc1ccc(OCCCCOc2ccc(C(=O)O)cc2)c(OC)c1,2,4,1,-5,1,-8
CC(C)(C)c1ccc(-n2ncc3c2CCCC3NC(=O)CCn2cncn2)cc1 (stereo not given),1,4,54*,-23,-3,-5
COC(=O)c1oc2c(c1C)C1(CCC2)SCCS1,-8,5,30*,-21,-7,-6
